Source: ChEMBL document CHEMBL1147176, “Synthesis of S-dialkylarsino-3-mercapto-1,2-propanediols and evaluation of their anticancer activity” (2007)

Assays:
Type in all cases: functional
TK-10 = test: Anticancer activity against human TK10 cells assessed as growth inhibition
In short: (§1)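 NCI in vitro disease-oriented human tumor cell screen, about 60 lines. Growth inhibition read as pGI50, the -log of the molar concentration inhibiting 50% net cell growth. A mean graph midpoint is the arithmetic mean over all tested lines. Where the effect was not reached within the concentration interval, the highest tested concentration was used.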

MOLT-4 = test: Anticancer activity against human MOLT4 cells assessed as growth inhibition; in short: as §1
HCT-116 = test: Anticancer activity against human HCT116 cells assessed as growth inhibition; in short: as §1
RPMI-8226 = test: Anticancer activity against human RPMI8226 cells assessed as growth inhibition; in short: as §1
NCI/ADR-RES = test: Anticancer activity against human NCI/ADR-RES cells assessed as growth inhibition; in short: as §1
[1] = Anticancer activity against human HS 578T cells assessed as growth inhibition; in short: as §1
BT-549 = test: Anticancer activity against human BT549 cells assessed as growth inhibition; in short: as §1
SF-539 = test: Anticancer activity against human SF539 cells assessed as growth inhibition; in short: as §1
CCRF-CEM = test: Anticancer activity against human CCRF-CEM cells assessed as growth inhibition; in short: as §1
M14 = test: Anticancer activity against human M14 cells assessed as growth inhibition; in short: as §1
ACHN = test: Anticancer activity against human ACHN cells assessed as growth inhibition; in short: as §1
NCI-H460 = test: Anticancer activity against human NCI-H460 cells assessed as growth inhibition; in short: as §1
RXF 393 = test: Anticancer activity against human RXF393 cells assessed as growth inhibition; in short: as §1
EKVX = test: Anticancer activity against human EKVX cells assessed as growth inhibition; in short: as §1
A549 = test: Anticancer activity against human A549/ATCC cells assessed as growth inhibition; in short: as §1
MCF7 = test: Anticancer activity against human MCF7 cells assessed as growth inhibition; in short: as §1
OVCAR-4 = test: Anticancer activity against human OVCAR4 cells assessed as growth inhibition; in short: as §1
SR = test: Anticancer activity against human SR cells assessed as growth inhibition; in short: as §1
HOP-92 = test: Anticancer activity against human HOP92 cells assessed as growth inhibition; in short: as §1
DU-145 = test: Anticancer activity against human DU145 cells assessed as growth inhibition; in short: as §1
OVCAR-8 = test: Anticancer activity against human OVCAR8 cells assessed as growth inhibition; in short: as §1
SK-OV-3 = test: Anticancer activity against human SK-OV3 cells assessed as growth inhibition; in short: as §1
SNB-19 = test: Anticancer activity against human SNB19 cells assessed as growth inhibition; in short: as §1
COLO 205 = test: Anticancer activity against human COLO 205 cells assessed as growth inhibition; in short: as §1
HCT-15 = test: Anticancer activity against human HCT15 cells assessed as growth inhibition; in short: as §1
HCC 2998 = test: Anticancer activity against human HCC2998 cells assessed as growth inhibition; in short: as §1
UO-31 = test: Anticancer activity against human UO31 cells assessed as growth inhibition
In short: (§2)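 The value is GI50, the molar concentration causing 50% inhibition of net cell growth, reported as pGI50 (−log molar).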

SN12C = test: Anticancer activity against human SN12C cells assessed as growth inhibition; in short: as §1
HT-29 = test: Anticancer activity against human HT29 cells assessed as growth inhibition; in short: as §1
NCI-H226 = test: Anticancer activity against human NCI-H226 cells assessed as growth inhibition; in short: as §1
Malme-3M = test: Anticancer activity against human MALME3M cells assessed as growth inhibition; in short: as §1
CAKI-1 = test: Anticancer activity against human CAKI1 cells assessed as growth inhibition; in short: as §1
NCI-H23 = test: Anticancer activity against human NCI-H23 cells assessed as growth inhibition; in short: as §1
HL-60 = test: Anticancer activity against human HL60(TB) cells assessed as growth inhibition; in short: as §1
SF-268 = test: Anticancer activity against human SF268 cells assessed as growth inhibition; in short: as §1
PC-3 = test: Anticancer activity against human PC3 cells assessed as growth inhibition; in short: as §1
T47D = test: Anticancer activity against human T47D cells assessed as growth inhibition; in short: as §1
OVCAR-3 = test: Anticancer activity against human OVCAR-3 cells assessed as growth inhibition; in short: as §1
K562 = test: Anticancer activity against human K562 cells assessed as growth inhibition; in short: as §1
NCI-H522 = test: Anticancer activity against human NCI-H522 cells assessed as growth inhibition; in short: as §1
786-0 = test: Anticancer activity against human 786-0 cells assessed as growth inhibition; details: read-out: Log LC50 (the source's name) (converted); in short: as §1
SK-MEL-28 = test: Anticancer activity against human SK-MEL-28 cells assessed as growth inhibition; in short: as §1
MDA-MB-435 = test: Anticancer activity against human MDA-MB435 cells assessed as growth inhibition; in short: as §1
IGROV-1 = test: Anticancer activity against human IGROV1 cells assessed as growth inhibition; in short: as §1
OVCAR-5 = test: Anticancer activity against human OVCAR5 cells assessed as growth inhibition; in short: as §1
SW-620 = test: Anticancer activity against human SW620 cells assessed as growth inhibition; in short: as §1
NCI-H322M = test: Anticancer activity against human NCI-H322M cells assessed as growth inhibition; in short: as §1
SF-295 = test: Anticancer activity against human SF295 cells assessed as growth inhibition; in short: as §1
A498 = test: Anticancer activity against human A498 cells assessed as growth inhibition; in short: as §1
HOP-62 = test: Anticancer activity against human HOP62 cells assessed as growth inhibition; in short: as §1
KM12 = test: Anticancer activity against human KM12 cells assessed as growth inhibition; in short: as §1
U-251 = test: Anticancer activity against human U251 cells assessed as growth inhibition; in short: as §2
[2] = read-out: Log LC50 (the source's name) (converted)

C[As](C)SCC(COC(=O)C(Cl)c1ccccc1)OC(=O)C(Cl)c1ccccc1 (configuration not stated) showed a GI50 (TK-10) of 0.112 µM, a CC50 (TK-10; [2]) of 2.69 µM and a GI50 (MOLT-4) of 0.347 µM. The CC50 (MOLT-4; [2]) was > 100 µM, the GI50 (HCT-116) was 0.407 µM and the CC50 (HCT-116; [2]) was 4.9 µM. The GI50 (RPMI-8226) was 0.316 µM, the CC50 (RPMI-8226; [2]) was > 100 µM and the GI50 (NCI/ADR-RES) was 2.04 µM. The CC50 (NCI/ADR-RES; [2]) was 32.4 µM, the GI50 [1] was 6.17 µM and the CC50 [1, 2] was > 100 µM. For the same compound, the GI50 (BT-549) was 2.45 µM, the CC50 (BT-549; [2]) was 64.6 µM and the GI50 (SF-539) was 3.63 µM. The CC50 (SF-539; [2]) was > 100 µM, the GI50 (CCRF-CEM) was 0.302 µM and the CC50 (CCRF-CEM; [2]) was 32.4 µM. It also gave a GI50 (M14) of 0.603 µM, a CC50 (M14; [2]) of 34.7 µM and a GI50 (ACHN) of 0.759 µM. The CC50 (ACHN; [2]) was 38.9 µM, the GI50 (NCI-H460) was 5.75 µM and the CC50 (NCI-H460; [2]) was 79.4 µM. The GI50 (RXF 393) was 0.363 µM, the CC50 (RXF 393; [2]) was 36.3 µM and the GI50 (EKVX) was 10.5 µM. The CC50 (EKVX; [2]) was > 100 µM, the GI50 (A549) was 3.72 µM and the CC50 (A549; [2]) was > 100 µM. It also gave a GI50 (MCF7) of 0.372 µM, a CC50 (MCF7; [2]) of 67.6 µM and a GI50 (OVCAR-4) of 1.26 µM. For the same compound, the CC50 (OVCAR-4; [2]) was > 100 µM, the GI50 (SR) was 1.41 µM and the CC50 (SR; [2]) was > 100 µM. The GI50 (HOP-92) was 0.162 µM, the CC50 (HOP-92; [2]) was 40.7 µM and the GI50 (DU-145) was 4.27 µM. The CC50 (DU-145; [2]) was 58.9 µM, the GI50 (OVCAR-8) was 4.07 µM and the CC50 (OVCAR-8; [2]) was > 100 µM. The GI50 (SK-OV-3) was 0.646 µM, the CC50 (SK-OV-3; [2]) was > 100 µM and the GI50 (SNB-19) was 11.5 µM. For the same compound, the CC50 (SNB-19; [2]) was 85.1 µM, the GI50 (COLO 205) was 0.363 µM and the CC50 (COLO 205; [2]) was > 100 µM. The GI50 (HCT-15) was 0.38 µM, the CC50 (HCT-15; [2]) was > 100 µM and the GI50 (HCC 2998) was 1.55 µM. The CC50 (HCC 2998; [2]) was 8.13 µM, the GI50 (UO-31) was 5.37 µM and the CC50 (UO-31; [2]) was > 100 µM. For the same compound, the GI50 (SN12C) was 2.45 µM, the CC50 (SN12C; [2]) was 67.6 µM and the GI50 (HT-29) was 0.813 µM. The CC50 (HT-29; [2]) was > 100 µM, the GI50 (NCI-H226) was 26.9 µM and the CC50 (NCI-H226; [2]) was 67.6 µM. It also gave a GI50 (Malme-3M) of 0.0398 µM, a CC50 (Malme-3M; [2]) of 3.39 µM and a GI50 (CAKI-1) of 0.347 µM. For the same compound, the CC50 (CAKI-1; [2]) was 30.2 µM, the GI50 (NCI-H23) was 0.741 µM and the CC50 (NCI-H23; [2]) was 22.9 µM. The GI50 (HL-60) was 0.162 µM, the CC50 (HL-60; [2]) was 8.51 µM and the GI50 (SF-268) was 3.16 µM. It also gave a CC50 (SF-268; [2]) of 56.2 µM, a GI50 (PC-3) of 0.55 µM and a CC50 (PC-3; [2]) of 47.9 µM. It also gave a GI50 (T47D) of 5.89 µM, a CC50 (T47D; [2]) of 60.3 µM and a GI50 (OVCAR-3) of 0.178 µM. It also gave a CC50 (OVCAR-3; [2]) of 3.24 µM, a GI50 (K562) of 0.0372 µM and a CC50 (K562; [2]) of 5.37 µM. For the same compound, the GI50 (NCI-H522) was 0.457 µM, the CC50 (NCI-H522; [2]) was > 100 µM and the CC50 (786-0) was 25.1 µM. It also gave a GI50 (SK-MEL-28) of 0.603 µM, a GI50 (MDA-MB-435) of 0.209 µM and a CC50 (MDA-MB-435; [2]) of 28.8 µM. For the same compound, the GI50 (IGROV-1) was 4.47 µM, the CC50 (IGROV-1; [2]) was > 100 µM and the GI50 (OVCAR-5) was 3.55 µM. For the same compound, the CC50 (OVCAR-5; [2]) was 37.2 µM, the GI50 (SW-620) was 0.617 µM and the CC50 (SW-620; [2]) was > 100 µM. The GI50 (NCI-H322M) was 1.66 µM, the CC50 (NCI-H322M; [2]) was 32.4 µM and the GI50 (SF-295) was 3.63 µM. It also gave a CC50 (SF-295; [2]) of 43.7 µM, a GI50 (A498) of 5.5 µM and a CC50 (A498; [2]) of 57.5 µM. For the same compound, the GI50 (HOP-62) was 4.37 µM, the CC50 (HOP-62; [2]) was 40.7 µM and the GI50 (KM12) was 1.2 µM. For the same compound, the CC50 (KM12; [2]) was 30.9 µM, the GI50 (U-251) was 6.31 µM and the CC50 (U-251; [2]) was > 100 µM.
